Assay outcomes deposited in PubChem BioAssay by The Scripps Research Institute Molecular Screening Center.
Shown are actives, neighbours in structure and some others; about 2% of the full set was active somewhere.
HSP90 refold inh: HSP90 refolding inhibition in rabbit reticulocyte lysate | luciferase refolding luminescence, 3 h | inhibition, % at 5.6 µM | hit rate 0.91% among 290,000;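 active means inhibition above the screen-wide mean plus 3 SD, computed separately per campaign, cut at about 16% in these data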;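 further: 0% = DMSO wells and 100% = 60 µM geldanamycin wells; inhibitors lower the luminescence because luciferase stays unfolded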
STAT3 inh: inhibitors of IL-6 induced STAT3 signaling. U3A cells, IL-6 STAT3-luciferase reporter, luminescence; host cell line lacks STAT1. hit rate 0.89% among 190,000. inhibition, % at 5.5 µM;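 active means inhibition above the mean inhibition across all screened compounds plus 3 SD, cut at about 44% in these data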;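 further: 0% = DMSO only wells and 100% = 100 µM nifuroxazide control wells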
STAT1 blocker: inhibitors of IFN-gamma induced STAT1 signaling. NIH 3T3 STAT1-luciferase reporter, luminescence. inhibition, % at 5.5 µM. hit rate 0.35% among 200,000;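 active means inhibition above a set limit, the mean inhibition across all tested compounds plus 3 SD, cut at about 34% in these data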;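 further: 0% = IFN-gamma with DMSO and 100% = IFN-gamma with 300 µM nifuroxazide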
STAT3 act: increases IL-6 driven STAT3 reporter signal | U3A cells, IL-6 STAT3-luciferase reporter, luminescence; 100% = signal with IL-6 EC80 alone | activation (% of control), % at 5.6 µM | hit rate 0.91% among 190,000;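 active means activation above the screen-wide mean of compound activation plus 3 SD, cut at about 130% in these data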;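 further: 0% = background luminescence of wells with medium and substrate only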
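Material: STAT1-lacking human U3A cells, STAT3 luciferase reporter | Benchmarks: IL-6-only wells as 100% reference | Probe or stimulus: IL-6 (33 ng/mL) | Timing: Compound 1 h, then IL-6 6 h at 37 °C | Detection: Luminescence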
HSP90 inh confirm: confirmation of HSP90 inhibitors; shares compounds with HSP90 refold inh; rabbit reticulocyte lysate, luciferase refolding luminescence, 3 h; inhibition, % at 5.9 µM; hit rate 64% among 2,300; in the data active means inhibition above about 18%;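 further: 0% = vehicle wells and 100% = reference inhibitor wells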
luciferase ctr: counter-screen for HSP90 inhibitors: inhibitors of firefly luciferase; shares compounds with HSP90 refold inh; purified native firefly luciferase, luminescence; inhibition, % at 5.9 µM; hit rate 48% among 2,300; AID 1847;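 active means inhibition above the mean inhibition of all tested sample wells plus 3 SD, cut at about 10% in these data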;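 further: 0% = DMSO with luciferase and 100% = wells lacking luciferase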
Target sequence (P08659 whole entry, looked up): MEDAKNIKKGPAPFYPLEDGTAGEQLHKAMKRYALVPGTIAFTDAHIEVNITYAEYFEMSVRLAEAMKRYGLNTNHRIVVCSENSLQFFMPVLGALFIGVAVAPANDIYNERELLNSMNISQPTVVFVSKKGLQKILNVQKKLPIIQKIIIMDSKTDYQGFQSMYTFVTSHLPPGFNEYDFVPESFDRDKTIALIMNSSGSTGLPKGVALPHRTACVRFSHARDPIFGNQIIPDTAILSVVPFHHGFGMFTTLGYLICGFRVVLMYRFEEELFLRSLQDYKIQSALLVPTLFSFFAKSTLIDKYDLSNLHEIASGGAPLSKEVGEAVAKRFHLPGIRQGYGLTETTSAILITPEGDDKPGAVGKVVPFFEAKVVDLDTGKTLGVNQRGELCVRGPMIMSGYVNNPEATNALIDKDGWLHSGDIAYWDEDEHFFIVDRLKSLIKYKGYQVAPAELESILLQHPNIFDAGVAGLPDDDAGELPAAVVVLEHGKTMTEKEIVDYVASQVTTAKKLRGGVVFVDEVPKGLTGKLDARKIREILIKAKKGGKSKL
* hit, by the source's call; / = no result shown.

SMILES | HSP90 refold inh | STAT3 inh | STAT1 blocker | STAT3 act | HSP90 inh confirm | luciferase ctr
O=C(O)c1ccc(Oc2c(C(F)(F)F)oc3cc(O)ccc3c2=O)cc1 | 31.3* | 0.9 | 7.3 | 102.4 | 1.0 | -3.2
O=C(O)c1ccc(-c2ccc(-c3ccccc3)cc2)s1 | 93.6* | / | / | / | 93.4* | 83.4*
O=C(Oc1ccc2ccccc2c1Br)N1CCCCCC1 | 21.7* | 0.8 | -38.2 | 99.6 | 42.9* | 26.2*
CCOC(=O)c1c(NC(=O)C(NCCN(C)C)c2ccccc2)sc2c1CCCC2 (configuration not stated) | 23.2* | / | / | / | 5.8 | -3.1
O=C(Nc1ccc2c(c1)OCO2)Nc1ccc2c(c1)OCO2 | -3.5 | 6.5 | -47.2 | 97.6 | / | /
C[C@]1(CO)CCC[C@@]2(C)C1CC[C@@H](CO)[C@@H]2CCc1ccoc1 (some centres not stated) | 1.3 | / | / | / | / | /
COc1ccc(C(=O)Nc2ccc3ccccc3c2)c(OC)c1 | 23.9* | / | / | / | 19.5* | 9.8*
CC1CN/C(=C\C(=O)c2ccc(Cl)cc2)C(=O)N1 (configuration not stated) | 21.9* | 30.8 | -26.6 | 76.7 | 40.2* | 24.4*
Cc1ccc(-c2cc(C(=O)N3CCOCC3)no2)cc1 | 62.0* | / | / | / | 68.4* | 56.7*
C/C(=N\Nc1nc2ccccc2[nH]1)c1ccc(N2CCOCC2)cc1 | 18.6* | 20.7 | 14.6 | 83.8 | 0.6 | -12.0
CC(=O)N(CCN1CCOCC1)Cc1cc2cc3c(cc2nc1Cl)OCO3 | 23.9* | -4.4 | 10.4 | 105.7 | -6.6 | -7.5
COc1ccc2c(c1)c1nnc(SCC(=O)N3C(C)CCCC3C)nc1n2C (configuration not stated) | -1.0 | 8.5 | -5.5 | 94.8 | / | /
O=C(CNC(=O)Cc1ccc(Cl)cc1)NCC(=O)N1CCCCC1 | 22.7* | / | / | / | -3.3 | -7.4
C=CCOc1ccc(C2NC(=S)NC3=C2CCc2ccccc23)cc1 (configuration not stated) | 20.2* | / | / | / | 42.1* | 51.6*
O=C(O)CNS(=O)(=O)c1ccc(Br)s1 | -1.9 | -2.0 | 2.9 | 107.3 | / | /
COc1cc2c(cc1OC)C(c1ccccc1[N+](=O)[O-])N(C(C)=O)CC2 (configuration not stated) | 8.2 | / | / | / | / | /
C=CCn1c(=NC(=O)c2ccc(S(=O)(=O)N3CCc4ccccc4C3)cc2)sc2cc(S(N)(=O)=O)ccc21 | 1.0 | -35.9 | -9.9 | 130.6 | / | /
COC(=O)c1ccc2c(c1)N(C)S(=O)(=O)c1cnc(SCC(=O)C(C)(C)C)nc1-2 | 2.9 | / | / | / | / | /
Cc1c(Cl)cccc1NC(=O)CCCn1cnc([N+](=O)[O-])n1 | 18.0* | 12.4 | 0.5 | 93.5 | 1.8 | -3.9
O=c1[nH]c(-c2cccnc2)nc2sc(-c3ccccc3)cc12 | 5.1 | 11.1 | -18.6 | 92.7 | / | /
C=CCN1C(=O)C(CC(=O)Nc2ccccc2)S/C1=N/c1nccs1 (configuration not stated) | -2.1 | / | / | / | / | /
O=C(c1ccco1)N1CCN(C(=O)c2ccc(CS(=O)c3ccc(Cl)cc3)o2)CC1 (configuration not stated) | -5.0 | / | / | / | / | /
CCNc1ccc(C(=O)O)cc1N | 54.7* | 5.7 | -1.6 | 94.1 | 2.4 | -5.8
CN(CC(=O)Nc1ccc(F)cc1)C(=O)COC(=O)CCN1C(=O)C2CC=CCC2C1=O (configuration not stated) | -0.9 | / | / | / | / | /
CCOC(=O)c1sc(=NC(=O)c2cccs2)n(C)c1C | -10.1 | -24.0 | -35.7 | 128.3 | / | /
SMILES | HSP90 refold inh | STAT3 inh | STAT1 blocker | STAT3 act | HSP90 inh confirm | luciferase ctr
O=C(NC1=NCCS1)C1COc2ccccc2O1 (configuration not stated) | 78.7* | 98.8* | 76.6* | 13.7 | 92.1* | 81.0*
CCOc1ccc(Oc2nc(N(CC)CC)nc(N3CCOCC3)n2)nn1 | 17.4* | 26.8 | 12.9 | 81.4 | -6.6 | -10.3
COc1ccc2c(c1O)C(=O)c1ccccc1C2=O | 3.3 | / | -4.8 | / | / | /
Cc1[nH]c2ccccc2c1/C=N/Nc1cccc(C(=O)O)c1 | 54.2* | / | / | / | 54.1* | 41.0*
O=C(/C=C/c1ccccc1)C1C(=O)c2ccccc2C1=O | 0.0 | -7.7 | -12.0 | 102.1 | / | /
COc1ccc(/C=N/N2CCN(Cc3ccccc3)CC2)cc1 | -4.1 | / | / | / | / | /
Cc1cccc(NC(=O)c2ccc3c(c2)OCCO3)c1 | 33.5* | / | / | / | 48.5* | 35.5*
CCOc1ccc(N(Cc2ccccc2F)C2=NC3CS(=O)(=O)CC3S2)cc1 (configuration not stated) | 7.6 | 8.8 | -2.6 | 96.5 | / | /
COc1ccc2[nH]c(C(=O)Nc3cccc(C)n3)cc2c1 | 23.2* | / | / | / | 29.8* | 19.1*
Cc1ccc(C(=O)Nc2ccc3c(c2)OCCO3)c(C)c1 | 65.5* | / | / | / | 82.5* | 76.5*
COc1ccc(-c2cc(C(=O)N3CCN(Cc4ccccc4)CC3)no2)cc1OC | 52.3* | -4.6 | -8.8 | 109.5 | -1.1 | -12.8
Cc1nc(NC(=O)c2ccccc2)sc1-c1csc(NCc2ccccc2)n1 | 59.8* | 10.1 | -5.4 | 91.7 | 23.6* | -13.6
Cc1cc(NC(=O)C(=O)c2cn(C)c3ccccc23)no1 | 1.7 | -11.3 | -29.4 | 110.9 | / | /
